Experimental data published in ChEMBL document CHEMBL1127442, “Triazolinone biphenylsulfonamide derivatives as orally active angiotensin II antagonists with potent AT1 receptor affinity and enhanced AT2 affinity” (J Med Chem, 1994).
pIC50: −log10 of the molar value. Values joined by “and” are separate entries in the source; they are usually repeats but may differ in a detail not shown here. Equal values may be shown once. Active and inactive are the calls of the source. No cut-off for these calls is given here.

Columns and labels:
[1] = system: Rattus norvegicus; assay: Inhibition of AII pressor response by the compound in conscious, normotensive rats, at 1 (mg/kg) intravenous dose; format: functional
How it was run: (§1)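 Male Sprague-Dawley rats (300-400 g) were conscious and catheterized for iv dosing and arterial pressure. Compound was given iv or po as the potassium salt in water, with PEG 400 for some oral doses. […] Peak inhibition is the mean of ≥2 rats.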

[2] = system: Rattus norvegicus; assay: Inhibition of AII pressor response by the compound in conscious, normotensive rats, at 1 (mg/kg) peroral dose; format: functional; how it was run: as §1
[3] = system: Rattus norvegicus; assay: Time from onset of action until significant (i.e., >=30%) inhibition of pressor response is no longer observed, at 1 (mg/kg) peroral dose; format: functional
How it was run: (§2)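 Conscious catheterized male Sprague-Dawley rats received compound iv or po as the water-soluble potassium salt, or in PEG 400 orally. AII (0.1 μg/kg iv) boluses were repeated at intervals while the compound was active.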

[4] = system: Rattus norvegicus; assay: (§3) Time from onset of action until significant (i.e., >=30%) inhibition of pressor response is no longer observed, at 1 (mg/kg) intravenous dose; format: functional
[5] = system: Monkey; assay: Inhibition of AII pressor response by the compound in conscious, normotensive monkey, at 3 (mg/kg) peroral dose; format: functional, Cercopithecidae
How it was run: (§4)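 Rhesus monkeys were conscious, given furosemide (5 mg/kg iv) the prior evening, and fasted 18 h with water available. They sat chaired with minimal restraint. AII and iv compound went through saphenous or brachial vein catheters, and oral compound by nasogastric tube. Peak % inhibition of the AII pressor response was measured otherwise as in the rat protocol.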

[6] = target: T1, Type-2 angiotensin II receptor (Rattus norvegicus, UniProt P35351); assay: In vitro inhibitory activity against angiotensin II rat midbrain AT2 receptor using radioligand [125I]-Sar Ile-AII
T1 sequence (P35351 whole entry): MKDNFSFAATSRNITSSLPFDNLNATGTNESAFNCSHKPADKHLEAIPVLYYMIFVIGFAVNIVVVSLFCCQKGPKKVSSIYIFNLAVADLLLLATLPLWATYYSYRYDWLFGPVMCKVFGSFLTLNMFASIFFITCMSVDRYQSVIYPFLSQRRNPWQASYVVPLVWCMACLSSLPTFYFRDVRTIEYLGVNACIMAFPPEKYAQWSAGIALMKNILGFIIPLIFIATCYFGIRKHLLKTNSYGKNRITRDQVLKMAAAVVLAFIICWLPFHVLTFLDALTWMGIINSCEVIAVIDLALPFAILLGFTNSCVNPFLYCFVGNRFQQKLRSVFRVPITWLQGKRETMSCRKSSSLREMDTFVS
How it was run: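 Dithiothreitol ([…]) was added to the assay mixture to abolish residual AT1 binding. Tubes were run in duplicate, and IC50 came from nonlinear regression of displacement curves.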

[7] = system: Monkey; assay: (§5) Time from onset of action until significant (i.e., >=30%) inhibition of pressor response is no longer observed, at 3 (mg/kg) peroral dose; format: functional, Cercopithecidae
[8] = target: T2, Type-1 angiotensin II receptor (Oryctolagus cuniculus, UniProt P34976); assay: In vitro inhibitory activity against angiotensin II rabbit aorta AT1 receptor using radioligand [125I]-Sar Ile-AII; format: tissue-based
T2 sequence (P34976 whole entry): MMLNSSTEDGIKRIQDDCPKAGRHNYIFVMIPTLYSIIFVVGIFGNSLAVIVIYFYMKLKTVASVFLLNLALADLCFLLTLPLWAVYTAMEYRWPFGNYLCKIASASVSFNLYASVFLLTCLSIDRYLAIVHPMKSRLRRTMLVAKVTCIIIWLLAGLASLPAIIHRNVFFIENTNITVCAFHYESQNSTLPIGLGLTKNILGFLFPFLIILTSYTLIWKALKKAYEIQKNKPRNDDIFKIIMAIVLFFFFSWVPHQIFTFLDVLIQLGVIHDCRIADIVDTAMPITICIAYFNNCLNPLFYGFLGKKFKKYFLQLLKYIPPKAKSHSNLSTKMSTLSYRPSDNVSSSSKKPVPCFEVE

[9] = system: Rattus norvegicus; assay: Inhibition of AII pressor response by the compound in conscious, normotensive rats, at 3 (mg/kg) peroral dose; format: functional; how it was run: as §1
[10] = system: Rattus norvegicus; assay: as §5; format: functional
[11] = system: Monkey; assay: (§6) Time from onset of action until significant (i.e., >=30%) inhibition of pressor response is no longer observed, at 0.3 (mg/kg) peroral dose; format: functional, Cercopithecidae; settings: in the assay text read “intravenous” for “peroral”
[12] = system: Monkey; assay: Inhibition of AII pressor response by the compound in conscious, normotensive monkey, at 10 (mg/kg) peroral dose; format: functional, Cercopithecidae; how it was run: as §4
[13] = system: Rattus norvegicus; assay: as §6; format: functional; how it was run: as §2
[14] = system: Rattus norvegicus; assay: Time from onset of action until significant (i.e., >=30%) inhibition of pressor response is no longer observed, at 3 (mg/kg) intravenous dose; format: functional; how it was run: as §2
[15] = system: Monkey; settings: Cercopithecidae
[16] = system: Monkey; assay: Inhibition of AII pressor response by the compound in conscious, normotensive monkey, at 3 (mg/kg) peroral dose; NA= Not active; format: functional, organism-based; settings: Cercopithecidae; how it was run: as §4
[17] = system: Rattus norvegicus; assay: Inhibition of AII pressor response by the compound in conscious, normotensive rats, at 0.3 (mg/kg) intravenous dose; format: functional; how it was run: as §1
[18] = system: Monkey; assay: Inhibition of AII pressor response by the compound in conscious, normotensive monkey, at 0.3 (mg/kg) intravenous dose; format: functional, Cercopithecidae; how it was run: as §4
[19] = system: Monkey; assay: Time from onset of action until significant (i.e., >=30%) inhibition of pressor response is no longer observed, at 10 (mg/kg) peroral dose; format: functional, Cercopithecidae
How it was run: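 Conscious rhesus monkeys were pretreated with furosemide (5 mg/kg iv) and fasted 18 h. Compound was given orally by nasogastric tube, and AII challenges were given iv via a venous catheter, otherwise as in rats.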

[20] = system: Monkey; assay: Time from onset of action until significant (i.e., >=30%) inhibition of pressor response is no longer observed, at 10 (mg/kg) peroral dose
[21] = Inhibition of AII pressor response by the compound in conscious, normotensive rhesus monkeys, at 1 (mg/kg) intravenous dose
[22] = system: Rattus norvegicus; assay: Inhibition of AII pressor response by the compound in conscious, normotensive rats, at 3 (mg/kg) intravenous dose; format: functional; how it was run: as §1
[23] = Inhibition of AII pressor response by the compound in conscious, normotensive rhesus monkeys, at 0.3 (mg/kg) intravenous dose
[24] = system: Monkey; assay: as §3; format: functional, Cercopithecidae
[25] = system: Rattus norvegicus; assay: Time from onset of action until significant (i.e., >=30%) inhibition of pressor response is no longer observed, at 0.3 (mg/kg) peroral dose; NA= Not active; format: functional, organism-based; how it was run: as §2
[26] = system: Rattus norvegicus; assay: Inhibition of AII pressor response by the compound in conscious, normotensive rats, at 0.3 (mg/kg) peroral dose; format: functional; how it was run: as §1
[27] = system: Rattus norvegicus; assay: Time from onset of action until significant (i.e., >=30%) inhibition of pressor response is no longer observed, at 0.1 (mg/kg) peroral dose; format: functional; how it was run: as §2
[28] = system: Rattus norvegicus; assay: Inhibition of AII pressor response by the compound in conscious, normotensive rats, at 0.1 (mg/kg) peroral dose; format: functional; how it was run: as §1
[29] = system: Rattus norvegicus; assay: Inhibition of AII pressor response by the compound in conscious, normotensive rats, at 0.1 (mg/kg) intravenous dose; format: functional; how it was run: as §1
[30] = system: Rattus norvegicus; assay: Time from onset of action until significant (i.e., >=30%) inhibition of pressor response is no longer observed, at 0.1 (mg/kg) intravenous dose; format: functional; how it was run: as §2

SMILES	Inhibition [1]	Inhibition [2]	Duration [3]	Duration [4]	pIC50 [6]	pIC50 [8]	Duration [11]	Duration [13]	Duration [14]	Inhibition [17]	also measured
CCCCc1nn(-c2ccccc2C(F)(F)F)c(=O)n1Cc1ccc(-c2ccccc2S(=O)(=O)NC(=O)c2ccco2)cc1	85%	70%	3.7 h	>6 h	6.92	9.59	–	–	–	–	Inhibition [5]: 54%; Duration [7]: 4 h
O=C(NS(=O)(=O)c1ccccc1-c1ccc(Cn2c(CCCC(F)(F)F)nn(-c3ccccc3C(F)(F)F)c2=O)cc1)c1ccccc1Cl	67%	–	–	2.4 h	6.04	9.44	–	–	–	–	Inhibition [9]: 76%; Duration [10]: >24 h
CCCCc1nc(Cl)c(CO)n1Cc1ccc(-c2ccccc2-c2nnn[nH]2)cc1 [LOSARTAN]	78%	58%	–	–	–	–	0.1 h	5.5 h	>6 h	52%	Inhibition [12]: 50%; Duration [15]: inactive; inhibition [16]: inactive; Inhibition [18]: 49%; Duration [19]: 2.1 h
CCCCc1nn(-c2ccccc2C(F)(F)F)c(=O)n1Cc1ccc(-c2ccccc2S(=O)(=O)NC(=O)C2CC2(C)C)cc1 (stereo unspecified)	–	76%	>6 h	–	6.66	9.44	3.5 h	>5.5 h	–	84%	–
CCCCc1nn(-c2ccccc2C(F)(F)F)c(=O)n1Cc1ccc(-c2ccccc2S(=O)(=O)NC(=O)c2ccccc2)cc1.ClCCl	–	–	–	–	6.52	9.37	5 h	<0.5 h	>6 h	31%	Duration [20]: >4 h; Inhibition [21]: 88%; Inhibition [22]: 87%; Inhibition [23]: 80%; Duration [24]: >6 h; Duration [25]: inactive; inhibition [26]: inactive
CCCCc1nn(-c2ccccc2C(F)(F)F)c(=O)n1Cc1ccc(-c2ccccc2S(=O)(=O)NC(=O)OC(C)(C)C)cc1	–	–	>6 h	>6 h	7.77	9.35	–	>4.5 h and >3.5 h	–	78%	Duration [27]: >3 h; Inhibition [28]: 77%; Inhibition [29]: 76%; Duration [30]: >4.5 h; Inhibition [26]: 81%
